For 1 molecule, Activity and T/C results are on record in ChEMBL document CHEMBL3244396, “Synthesis and antileukemic activity of 5-substituted 2,3-dihydro-6,7-bis(hydroxymethyl)-1H-pyrrolizine diesters” (J Med Chem, 1977).

Series [1] relates to P388. Nature of the series: Antitumor activity against mouse P388 cells allografted in male CDF1 mouse assessed as change in body weight at 50 mg/kg, ip administered daily for 9 days as saline with Tween-80 solution starting 24 hrs after tumor inoculation. It counts as functional. The note with it: route intraperitoneal. The procedure, abridged:
(§1)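 Ascitic fluid carrying P388 cells was inoculated ip. Compound was given ip in nine daily doses, starting 24 h after inoculation, in Klucel (hydroxypropylcellulose) suspension or in saline with Tween-80. Body-weight difference (treated minus control) was recorded on day 5. Survival was scored as %T/C of median survival time, and 30-day survival counted as cure.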

Series [2] relates to Mus musculus. Nature of the series: Toxicity in male CDF1 mouse allografted with mouse P388 cells assessed as animal survival at 25 mg/kg, ip administered daily for 9 days as saline with Tween-80 solution starting 24 hrs after tumor inoculation. In kind it is organism-based. More on the design: dose 25 mg/kg, route intraperitoneal. The note with it: in vivo. The procedure, abridged:
(§2)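 P-388 leukemia ascitic fluid implanted ip. Compound dosed ip in saline with Tween-80 vehicle, once daily for nine doses from 24 h after tumor inoculation. Acute toxicity scored as toxicity-day survivors per group. Survival was followed up to 30 days, with 30-day survival counted as "cure". Follows NCI screening protocols.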

Series [3] has as its system P388. Nature of the series: Antitumor activity against mouse P388 cells allografted in female CDF1 mouse assessed as disease cures by measuring 30-days host survival at 100 mg/kg, ip administered daily for 9 days as saline with Tween-80 solution starting 24 hrs after tumor inoculation relative to control. In kind it is functional. The note with it: route intraperitoneal. Summed up:
(§3)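 P388 ascitic cell inoculum given ip to CDF1 mice of the sex in each line. Nine daily ip doses in saline with Tween-80 as vehicle, starting 24 h after inoculation. Median survival time expressed as %T/C (>125 significant); "cure" defined as 30-day survival.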

Series [4] has as its system P388. Nature of the series: Antitumor activity against mouse P388 cells allografted in male CDF1 mouse assessed as change in body weight at 25 mg/kg, ip administered daily for 9 days as saline with Tween-80 solution starting 24 hrs after tumor inoculation. The settings on record: route intraperitoneal. It counts as functional. Summed up:
as §1

The subject of series [5] is P388. Nature of the series: Antitumor activity against mouse P388 cells allografted in male CDF1 mouse assessed as disease cures by measuring 30-days host survival at 100 mg/kg, ip administered daily for 9 days as saline with Tween-80 solution starting 24 hrs after tumor inoculation relative to control. In kind it is functional. The note with it: route intraperitoneal. The procedure, abridged: as §3

Series [6] has as its system P388. Nature of the series: Antitumor activity against mouse P388 cells allografted in female CDF1 mouse assessed as disease cures by measuring 30-days host survival at 50 mg/kg, ip administered daily for 9 days as saline with Tween-80 solution starting 24 hrs after tumor inoculation relative to control. The settings on record: route intraperitoneal. It counts as functional. Summed up: as §3

In series [7] the test system is Mus musculus. Nature of the series: Toxicity in female CDF1 mouse allografted with mouse P388 cells assessed as animal survival at 25 mg/kg, ip administered daily for 9 days as saline with Tween-80 solution starting 24 hrs after tumor inoculation. The settings on record: in vivo. In kind it is organism-based. More on the design: dose 25 mg/kg, route intraperitoneal. Summed up: as §2

The test system of series [8] is P388. Nature of the series: Antitumor activity against mouse P388 cells allografted in male CDF1 mouse assessed as change in body weight at 100 mg/kg, ip administered daily for 9 days as saline with Tween-80 solution starting 24 hrs after tumor inoculation. The note with it: route intraperitoneal. In kind it is functional. Summed up: as §1
In series [9] the test system is P388. Nature of the series: Antitumor activity against mouse P388 cells allografted in female CDF1 mouse assessed as change in body weight at 100 mg/kg, ip administered daily for 9 days as saline with Tween-80 solution starting 24 hrs after tumor inoculation. It counts as functional. The note with it: route intraperitoneal. Summed up: as §1
In series [10] the test system is P388. Nature of the series: Antitumor activity against mouse P388 cells allografted in male CDF1 mouse assessed as disease cures by measuring 30-days host survival at 25 mg/kg, ip administered daily for 9 days as saline with Tween-80 solution starting 24 hrs after tumor inoculation relative to control. It counts as functional. The note with it: route intraperitoneal. The procedure, abridged:
as §3

For series [11], the system named is Mus musculus. Nature of the series: Toxicity in male CDF1 mouse allografted with mouse P388 cells assessed as animal survival at 100 mg/kg, ip administered daily for 9 days as saline with Tween-80 solution starting 24 hrs after tumor inoculation. In kind it is organism-based. Set-up: dose 100 mg/kg, route intraperitoneal. The note with it: in vivo. Summed up:
as §2

Series [12] concerns P388. Nature of the series: Antitumor activity against mouse P388 cells allografted in male CDF1 mouse assessed as change in body weight at 400 mg/kg, ip administered daily for 9 days as saline with Tween-80 solution starting 24 hrs after tumor inoculation. It counts as functional. The settings on record: route intraperitoneal. Summed up:
as §1

Series [13] has as its system Mus musculus. Nature of the series: Toxicity in female CDF1 mouse allografted with mouse P388 cells assessed as animal survival at 100 mg/kg, ip administered daily for 9 days as saline with Tween-80 solution starting 24 hrs after tumor inoculation. It counts as organism-based. More on the design: dose 100 mg/kg, route intraperitoneal. The settings on record: in vivo. Summed up:
as §2

For series [14], the system named is P388. Nature of the series: Antitumor activity against mouse P388 cells allografted in male CDF1 mouse assessed as disease cures by measuring 30-days host survival at 400 mg/kg, ip administered daily for 9 days as saline with Tween-80 solution starting 24 hrs after tumor inoculation relative to control. In kind it is functional. The settings on record: route intraperitoneal. The procedure, abridged: as §3

Series [15] concerns Mus musculus. Nature of the series: Toxicity in female CDF1 mouse allografted with mouse P388 cells assessed as animal survival at 50 mg/kg, ip administered daily for 9 days as saline with Tween-80 solution starting 24 hrs after tumor inoculation. More on the design: dose 50 mg/kg, route intraperitoneal. It counts as organism-based. The settings on record: in vivo. The procedure, abridged: as §2

Series [16] concerns P388. Nature of the series: Antitumor activity against mouse P388 cells allografted in female CDF1 mouse assessed as disease cures by measuring 30-days host survival at 25 mg/kg, ip administered daily for 9 days as saline with Tween-80 solution starting 24 hrs after tumor inoculation relative to control. It counts as functional. The note with it: route intraperitoneal. Summed up:
as §3

Series [17] relates to P388. Nature of the series: Antitumor activity against mouse P388 cells allografted in female CDF1 mouse assessed as change in body weight at 25 mg/kg, ip administered daily for 9 days as saline with Tween-80 solution starting 24 hrs after tumor inoculation. The note with it: route intraperitoneal. In kind it is functional. The procedure, abridged: as §1
Series [18] deals with P388. Nature of the series: Antitumor activity against mouse P388 cells allografted in male CDF1 mouse assessed as change in body weight at 200 mg/kg, ip administered daily for 9 days as saline with Tween-80 solution starting 24 hrs after tumor inoculation. It counts as functional. The note with it: route intraperitoneal. Summed up: as §1
For series [19], the system named is Mus musculus. Nature of the series: Toxicity in male CDF1 mouse allografted with mouse P388 cells assessed as animal survival at 400 mg/kg, ip administered daily for 9 days as saline with Tween-80 solution starting 24 hrs after tumor inoculation. It counts as organism-based. More on the design: dose 400 mg/kg, route intraperitoneal. The settings on record: in vivo. Summed up: as §2

In series [20] the test system is Mus musculus. Nature of the series: Toxicity in male CDF1 mouse allografted with mouse P388 cells assessed as animal survival at 200 mg/kg, ip administered daily for 9 days as saline with Tween-80 solution starting 24 hrs after tumor inoculation. Set-up: dose 200 mg/kg, route intraperitoneal. The settings on record: in vivo. It counts as organism-based. Summed up:
as §2

Series [21] concerns Mus musculus. Nature of the series: Toxicity in male CDF1 mouse allografted with mouse P388 cells assessed as animal survival at 50 mg/kg, ip administered daily for 9 days as saline with Tween-80 solution starting 24 hrs after tumor inoculation. The settings on record: in vivo. In kind it is organism-based. Set-up: dose 50 mg/kg, route intraperitoneal. Summed up:
as §2

Series [22] concerns P388. Nature of the series: Antitumor activity against mouse P388 cells allografted in male CDF1 mouse assessed as disease cures by measuring 30-days host survival at 50 mg/kg, ip administered daily for 9 days as saline with Tween-80 solution starting 24 hrs after tumor inoculation relative to control. In kind it is functional. The settings on record: route intraperitoneal. Summed up:
as §3

Series [23] concerns P388. Nature of the series: Antitumor activity against mouse P388 cells allografted in male CDF1 mouse assessed as disease cures by measuring 30-days host survival at 200 mg/kg, ip administered daily for 9 days as saline with Tween-80 solution starting 24 hrs after tumor inoculation relative to control. In kind it is functional. The note with it: route intraperitoneal. The procedure, abridged: as §3

Series [24] relates to P388. Nature of the series: Antitumor activity against mouse P388 cells allografted in female CDF1 mouse assessed as change in body weight at 50 mg/kg, ip administered daily for 9 days as saline with Tween-80 solution starting 24 hrs after tumor inoculation. It counts as functional. The settings on record: route intraperitoneal. Summed up: as §1

Molecules are shown by their SMILES.

On to `O=C(NC1CCCCC1)OCc1c(COC(=O)NC2CCCCC2)c(-c2ccc(Cl)c(Cl)c2)n2c1CCC2`, for which the Activity is -0.6 g in the series with P388 [1]; “Non-toxic” with Mus musculus [2]; -0.6 g in the series on P388 [4]; “Non-toxic” with Mus musculus [7]; -1.2 g in the series on P388 [8]; -2.5 g with P388 [9]. Moreover, the Activity result with Mus musculus [11] is “Non-toxic”; in the series with P388 [12] it was -4 g; in the series on Mus musculus [13] it was “Non-toxic”; in the series on Mus musculus [15] it was “Non-toxic”; in the series on P388 [17], -1.1 g; in the series with P388 [18] it was -2.8 g. Besides, the Activity result was “Non-toxic” in the series with Mus musculus [19], “Non-toxic” with Mus musculus [20], “Non-toxic” in the series on Mus musculus [21] and -2 g in the series on P388 [24]. For the same molecule, the T/C (as a rule, the ratio of treated to control) in the series on P388 [3] was found to be 212%; with P388 [5] it was 187%; in the series with P388 [6], 174%; with P388 [10] it was 150%; in the series with P388 [14], 79%; in the series on P388 [16] it was 168%. Moreover, the T/C in the series on P388 [22] is on record as 166%; in the series on P388 [23], 91%.
